Source: ChEMBL document CHEMBL5712072, “Epigenetic targeting of Hedgehog pathway transcriptional output through BET bromodomain inhibition” (Nat Med, 2014)
pIC50: −log10 of the molar value. Calls of active or inactive are those of the source. The calls are words filed in the database; no cut-off is given here.

Tests used:
Medulloblastoma cell [1] = assay: Induction of apoptosis in human wildtype SMO expressing medulloblastoma cells assessed as early apoptotic cells by annexin-V/PI staining based flow cytometric analysis (reference value: 0.59%); format: functional
[2] = target: Bromodomain-containing protein 4 (Mus musculus) (UniProt Q9ESU6); assay: Inhibition of BRD4 in mouse Hh-Light2 cells assessed as Gli1 mRNA level by qRT-PCR analysis
[3] = target: Zinc finger protein GLI2 (Homo sapiens) (UniProt P10070); assay: Inhibition of human GLI2 expressed in Hh-Light2 cells assessed as reduction in Gli1 mRNA expression level by qRT-PCR analysis; format: cell-based
Method in brief: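 Hh-Light2 cells transiently transfected (Turbofect) with full-length murine HA-Gli2-FL or N-terminally truncated human Myc-GLI2-DN; drugs (1 uM JQ1, GDC-0449, LDE225 or SANT-1) added 24hr post-transfection; Gli1 mRNA by SYBR Green qRT-PCR; mean of triplicates ± SD.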

MEF [4] = assay: Downregulation of Gli1 protein expression in Sufu-/- MEF cells by immunoblot analysis; format: functional, cell-based; conditions: Mus musculus
Method in brief: (§1)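 Sufu−/− MEFs exposed to DMSO or 1 uM of JQ1, GDC-0449, LDE225 or SANT-1; RIPA lysis 30min on ice, cleared 13000rpm 15min 4°C; SDS-PAGE immunoblot with anti-GLI1, β-tubulin as loading control.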

Medulloblastoma cell [5] = assay: Antiproliferative activity against in […] medulloblastoma cells expressing SmoWT-MB cells from mouse assessed as cell proliferation by EdU analysis; format: functional, cell-based
Method in brief: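 SmoWT-MB cells given 0.1uM GDC-0449 or LDE225 (or JQ1 1 uM); 10uM EdU added for final 6-8hrs; EdU+ cells detected by Click-iT flow cytometry or imaging, DAPI counterstain; proliferation index = EdU+/DAPI+ cells; group means ± SD.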

Medulloblastoma cell [6] = assay: Induction of apoptosis in mouse wildtype SMO expressing medulloblastoma cells assessed as late apoptotic cells by annexin-V/PI staining based flow cytometric analysis (reference value: 2.5%)
Medulloblastoma cell [7] = assay: Induction of apoptosis in mouse wildtype SMO expressing medulloblastoma cells assessed as necrotic cells by annexin-V/PI staining based flow cytometric analysis (reference value: 22%)
MEF [8] = assay: Downregulation of Gli transcription in Sufu-/- MEF cells by immunoblot analysis; format: functional, cell-based; conditions: Mus musculus; method in brief: as §1
[9] = target: Bromodomain-containing protein 4 (Mus musculus) (UniProt Q9ESU6); assay: Inhibition of BRD4 in mouse Hh-Light2 cells assessed as inhibition in Gli1 protein level by immunoblot analysis
Medulloblastoma cell [10] = assay: Induction of apoptosis in human wildtype SMO expressing medulloblastoma cells assessed as viable cells by annexin-V/PI staining based flow cytometric analysis (reference value: 74.9%); format: functional
Hh-Light2 [11] = assay: Inhibition of full length murine Gli2 expressed in […] Hh-Light2 cells assessed as reduction in mRNA level at 1 microM by qRT-PCR analysis; format: cell-based; conditions: Mus musculus
Method in brief: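 Hh-Light2 cells were transiently transfected with HA-Gli2-FL using Turbofect and treated 24 h later with 1 uM JQ1, GDC-0449, LDE225 or SANT-1. Gli1 mRNA was measured by qRT-PCR. Values are mean of triplicates ± SD.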

Medulloblastoma cell [12] = assay: Downregulation of sufu mRMA expression in […] Medulloblastoma cell expressing wildtype SMO at 1 microM by qRT-PCR analysis; format: functional, cell-based
Method in brief: (§2)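 SmoWT-MB cells were treated with JQ1 at 1 uM (GDC-0449 or LDE225 at 0.1 uM as comparators). Gli1, Gli2, Smo, Sufu and Brd4 mRNA were measured by SYBR Green quantitative RT-PCR. Values are mean of triplicates ± SD.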

Medulloblastoma cell [13] = assay: Downregulation of BRD4 mRMA expression in […] Medulloblastoma cell expressing wildtype SMO at 1 microM by qRT-PCR analysis; format: functional, cell-based; method in brief: as §2
Hh-Light2 [14] = assay: Upregulation of Ptch1 mRNA level in […] Hh-Light2 cells transfected with full length murine Gli2 by RT-PCR analysis; format: functional, cell-based; conditions: dose 1.0 µM
Method in brief: (§3)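 Hh-Light2 cells were transiently transfected with HA-Gli2-FL (murine) or Myc-GLI2-DN (N-terminally truncated human) and treated with drugs 24 h post-transfection. Ptch1 mRNA was measured by qRT-PCR. Values are mean of triplicates ± SD.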

[15] = Induction of apoptosis in human Med1 cells assessed as late apoptotic cells by annexin-V/PI staining based flow cytometric analysis (reference value: 0.60%); format: functional, Medulloblastoma cell
Medulloblastoma cell [16] = assay: Antiproliferation of […] Hh driven medulloblastoma cells […] by cell titre glo assay; format: functional, cell-based
Hh-Light2 [17] = assay: Upregulation of Sufu mRNA level in […] Hh-Light2 cells at 1 microM by qRT-PCR analysis; format: functional, cell-based
Method in brief: (§4)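 Hh-Light2 (mouse 3T3 Gli-luciferase reporter line) cells were stimulated with Shh-N conditioned medium or SAG, alone or with JQ1 1 uM. Gli1, Gli2, Ptch1, Sufu, Smo and Brd4 mRNA were measured by SYBR Green qRT-PCR. Values are mean of triplicates ± SD.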

Hh-Light2 [18] = assay: Upregulation of Ptch1 mRNA level in […] Hh-Light2 cells transfected with […] GlI2 by RT-PCR analysis; format: functional, cell-based; conditions: dose 1.0 µM; method in brief: as §3
MEF [19] = assay: Downregulation of BRD4 mRNA level in Sufu-/- MEF cells by qRT-PCR analysis; format: functional, cell-based; conditions: Mus musculus
Danio rerio = species: Danio rerio; assay: Effect on heat shock treated transgenic zebra fish assessed as increase in eye diameter; format: functional, organism-based
Method in brief: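 Tg(hsp70l:shha-EGFP)+/− x TL embryos were heat shocked at 38 °C for 15 min at the 8-somite stage, then placed directly in JQ1 (0.6 or 6.0 um) or DMSO. At […] embryos were sorted GFP+/− into fresh drug. Eye dorsal axis length was scored at 56 hpf, n=12 per group; Student's t-test.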

Med1 [20] = assay: Downregulation of Gli1mRNA expression in […] Med1 cells at 1 microM by qRT-PCR analysis; format: functional, cell-based
Method in brief: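 Med1-MB cells were treated with JQ1 1 uM, and Gli1 mRNA was measured by SYBR Green qRT-PCR. Values are mean of triplicates ± SD.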

MEF [21] = assay: Downregulation of Gli2 transcription in Sufu-/- MEF cells at 1 microM by […] analysis; format: functional, cell-based; conditions: Mus musculus
MEF [22] = assay: Downregulation of Gli1 mRNA level in Sufu-/- MEF cells at 1 microM by qRT-PCR analysis; format: functional, cell-based; conditions: Mus musculus
Method in brief: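 Sufu−/− MEFs were treated with DMSO or inhibitors at 1 uM, and Gli1/Gli2 mRNA was measured by SYBR Green qRT-PCR (mean of triplicates ± SD). A time course with JQ1 1 uM included a 3 h point.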

[23] = Induction of apoptosis in human Med1 cells assessed as necrotic cells by annexin-V/PI staining based flow cytometric analysis (reference value: 1.87%); format: functional, Medulloblastoma cell
[24] = Cytotoxicity in Ptch-mutated human Med1 cells expressing wildtype SMO by CellTiter-Glo analysis; format: functional, cell-based
Medulloblastoma cell [25] = assay: Antiproliferation of human Hh driven medulloblastoma cells by cell titre glo assay; format: functional, cell-based
[26] = Induction of apoptosis in human Med1 cells assessed as early apoptotic cells by annexin-V/PI staining based flow cytometric analysis (reference value: 1.09%); format: functional, Medulloblastoma cell
Medulloblastoma cell [27] = assay: Antitumor activity in […] medulloblastoma cells expressing SmoD477G mutant xenografted in NSG mouse assessed as decrease in tumor growth at 50 mg/kg/day, ip; format: functional, organism-based
Method in brief: (§5)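 SmoWT-MB or SmoD477G-MB cells, 2x10e6 per flank, injected into both flanks of 4-6 week old NSG mice. After engraftment mice were randomized to vehicle, JQ1 50 mg/kg IP qd or GDC-0449 100 mg/kg PO qd until euthanasia was required. Tumor growth was measured by caliper; data are group means ± S.E.M.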

Hh-Light2 [28] = assay: Upregulation of Smo mRNA level in […] Hh-Light2 cells at 1 microM by qRT-PCR analysis; format: functional, cell-based; method in brief: as §4
[29] = target: Bromodomain-containing protein 4 (Danio rerio) (UniProt F1R5H6); assay: Inhibition of BRD4 in danio rerio assessed as decrease in GFP mRNA expression level by qRT-PCR analysis
[30] = Induction of apoptosis in human Med1 cells assessed as viable cells by annexin-V/PI staining based flow cytometric analysis (reference value: 96.4%); format: functional, Medulloblastoma cell
Medulloblastoma cell [31] = assay: Cytotoxicity in Ptch-mutated in […] medulloblastoma cells expressing wildtype SMO by CellTiter-Glo analysis; format: functional, cell-based
[32] = Toxicity in NSG mouse xenografted with Med1 cells assessed as survival of mouse at 50 mg/kg/day, ip; format: organism-based; conditions: in vivo
Method in brief: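 Med1-MB cells carrying luciferase, 0.5x10e6, were injected into the cerebellum of NSG mice. After engraftment was confirmed, mice were randomized to JQ1 50 mg/kg IP daily or vehicle until euthanasia was required, and survival was recorded.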

Medulloblastoma cell [33] = assay: Antitumor activity in […] medulloblastoma expressing wildtype SMO xenografted in NSG mouse assessed as reduction in tumor growth at 50 mg/kg/day, ip; format: functional, organism-based; method in brief: as §5
Hh-Light2 [34] = assay: Downregulation of Brd4 mRNA level in […] Hh-Light2 cells at 1 microM by qRT-PCR analysis; format: functional, cell-based; method in brief: as §4
Med1 [35] = assay: Antitumor activity in […] Med1 cells xenografted in NSG mouse assessed as reduction in tumor growth at 50 mg/kg/day, ip; format: functional, organism-based
Method in brief: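 Med1-MB cells carrying a lentiviral luciferase reporter, 2x10e6 injected into the flank of 4-6 week old NSG mice. After engraftment was confirmed, mice were randomized to JQ1 50 mg/kg IP daily or vehicle. Tumor growth was followed by IVIS imaging as average radiance; tumor size was also recorded at day 21 of treatment.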

Med1 [36] = assay: Induction of cell cycle arrest in […] Med1 cells assessed as increased accumulation of cells in G1 phase by PI staining based FACS analysis; format: functional
Method in brief: (§6)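 Med1-MB cells were treated with JQ1, fixed in 70% ethanol for 30 min at 4 °C, and stained with PI plus RNase A at 37 °C for 45 min. Cells were filtered through 70 um mesh, and cell-cycle distribution was read by FACS.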

Med1 [37] = assay: Induction of cell cycle arrest in […] Med1 cells assessed as decreased accumulation of cells in S phase by PI staining based FACS analysis; format: functional; method in brief: as §6
Hh-Light2 [38] = assay: Upregulation of Gli1 mRNA level in […] Hh-Light2 cells at 1 microM by qRT-PCR analysis; format: functional, cell-based; method in brief: as §4
Hh-Light2 [39] = assay: Upregulation of Ptch1 mRNA level in […] Hh-Light2 cells at 1 microM by qRT-PCR analysis; format: functional, cell-based; method in brief: as §4
Hh-Light2 [40] = assay: Upregulation of Gli2 mRNA level in […] Hh-Light2 cells at 1 microM by qRT-PCR analysis; format: functional, cell-based; method in brief: as §4
Medulloblastoma cell [41] = assay: Downregulation of Smo mRMA expression in […] Medulloblastoma cell expressing wildtype SMO at 1 microM by qRT-PCR analysis; format: functional, cell-based; method in brief: as §2

Zinc finger protein GLI2 (Homo sapiens), sequence (P10070 whole entry, the tested form may be a part): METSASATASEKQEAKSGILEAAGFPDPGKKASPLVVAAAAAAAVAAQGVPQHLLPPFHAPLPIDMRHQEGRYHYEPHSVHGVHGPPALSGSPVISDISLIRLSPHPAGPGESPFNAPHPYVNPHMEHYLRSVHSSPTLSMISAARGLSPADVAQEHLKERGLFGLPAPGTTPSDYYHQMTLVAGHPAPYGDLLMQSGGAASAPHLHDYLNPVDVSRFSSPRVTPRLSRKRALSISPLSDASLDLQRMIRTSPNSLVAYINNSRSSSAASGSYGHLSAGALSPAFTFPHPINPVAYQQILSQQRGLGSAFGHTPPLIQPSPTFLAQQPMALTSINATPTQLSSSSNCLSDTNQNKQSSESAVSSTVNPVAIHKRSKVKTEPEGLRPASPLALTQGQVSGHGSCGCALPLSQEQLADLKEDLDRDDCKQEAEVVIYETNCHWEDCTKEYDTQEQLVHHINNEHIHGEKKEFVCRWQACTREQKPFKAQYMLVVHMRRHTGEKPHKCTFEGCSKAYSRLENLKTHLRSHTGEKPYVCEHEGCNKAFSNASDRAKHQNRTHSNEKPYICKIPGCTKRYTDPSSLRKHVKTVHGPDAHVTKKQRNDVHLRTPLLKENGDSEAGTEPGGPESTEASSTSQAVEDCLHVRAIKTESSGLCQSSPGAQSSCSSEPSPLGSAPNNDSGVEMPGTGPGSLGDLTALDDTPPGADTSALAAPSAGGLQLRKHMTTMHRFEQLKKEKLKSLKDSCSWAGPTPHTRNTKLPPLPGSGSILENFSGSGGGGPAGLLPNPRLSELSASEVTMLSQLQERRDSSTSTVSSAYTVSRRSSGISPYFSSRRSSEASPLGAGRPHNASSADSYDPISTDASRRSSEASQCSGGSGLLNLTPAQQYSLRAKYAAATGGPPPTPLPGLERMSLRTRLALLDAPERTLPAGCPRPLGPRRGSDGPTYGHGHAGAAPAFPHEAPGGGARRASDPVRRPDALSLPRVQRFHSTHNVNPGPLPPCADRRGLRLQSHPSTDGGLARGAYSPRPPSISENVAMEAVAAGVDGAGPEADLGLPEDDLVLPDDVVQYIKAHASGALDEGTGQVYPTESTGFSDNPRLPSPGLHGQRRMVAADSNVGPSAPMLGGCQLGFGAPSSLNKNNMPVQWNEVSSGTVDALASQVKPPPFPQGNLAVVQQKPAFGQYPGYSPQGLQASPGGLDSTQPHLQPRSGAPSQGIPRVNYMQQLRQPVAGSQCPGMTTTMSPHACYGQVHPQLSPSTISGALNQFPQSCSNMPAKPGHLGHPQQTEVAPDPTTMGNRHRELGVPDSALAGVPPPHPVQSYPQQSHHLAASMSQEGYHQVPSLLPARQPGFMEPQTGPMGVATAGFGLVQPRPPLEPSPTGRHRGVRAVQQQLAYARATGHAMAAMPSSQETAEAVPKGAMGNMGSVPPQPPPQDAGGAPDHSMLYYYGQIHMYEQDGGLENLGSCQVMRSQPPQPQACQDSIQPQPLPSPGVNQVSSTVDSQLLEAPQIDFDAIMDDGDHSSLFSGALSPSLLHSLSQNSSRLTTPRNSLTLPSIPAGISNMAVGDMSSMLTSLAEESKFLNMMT
Bromodomain-containing protein 4 (Danio rerio), sequence (F1R5H6 whole entry): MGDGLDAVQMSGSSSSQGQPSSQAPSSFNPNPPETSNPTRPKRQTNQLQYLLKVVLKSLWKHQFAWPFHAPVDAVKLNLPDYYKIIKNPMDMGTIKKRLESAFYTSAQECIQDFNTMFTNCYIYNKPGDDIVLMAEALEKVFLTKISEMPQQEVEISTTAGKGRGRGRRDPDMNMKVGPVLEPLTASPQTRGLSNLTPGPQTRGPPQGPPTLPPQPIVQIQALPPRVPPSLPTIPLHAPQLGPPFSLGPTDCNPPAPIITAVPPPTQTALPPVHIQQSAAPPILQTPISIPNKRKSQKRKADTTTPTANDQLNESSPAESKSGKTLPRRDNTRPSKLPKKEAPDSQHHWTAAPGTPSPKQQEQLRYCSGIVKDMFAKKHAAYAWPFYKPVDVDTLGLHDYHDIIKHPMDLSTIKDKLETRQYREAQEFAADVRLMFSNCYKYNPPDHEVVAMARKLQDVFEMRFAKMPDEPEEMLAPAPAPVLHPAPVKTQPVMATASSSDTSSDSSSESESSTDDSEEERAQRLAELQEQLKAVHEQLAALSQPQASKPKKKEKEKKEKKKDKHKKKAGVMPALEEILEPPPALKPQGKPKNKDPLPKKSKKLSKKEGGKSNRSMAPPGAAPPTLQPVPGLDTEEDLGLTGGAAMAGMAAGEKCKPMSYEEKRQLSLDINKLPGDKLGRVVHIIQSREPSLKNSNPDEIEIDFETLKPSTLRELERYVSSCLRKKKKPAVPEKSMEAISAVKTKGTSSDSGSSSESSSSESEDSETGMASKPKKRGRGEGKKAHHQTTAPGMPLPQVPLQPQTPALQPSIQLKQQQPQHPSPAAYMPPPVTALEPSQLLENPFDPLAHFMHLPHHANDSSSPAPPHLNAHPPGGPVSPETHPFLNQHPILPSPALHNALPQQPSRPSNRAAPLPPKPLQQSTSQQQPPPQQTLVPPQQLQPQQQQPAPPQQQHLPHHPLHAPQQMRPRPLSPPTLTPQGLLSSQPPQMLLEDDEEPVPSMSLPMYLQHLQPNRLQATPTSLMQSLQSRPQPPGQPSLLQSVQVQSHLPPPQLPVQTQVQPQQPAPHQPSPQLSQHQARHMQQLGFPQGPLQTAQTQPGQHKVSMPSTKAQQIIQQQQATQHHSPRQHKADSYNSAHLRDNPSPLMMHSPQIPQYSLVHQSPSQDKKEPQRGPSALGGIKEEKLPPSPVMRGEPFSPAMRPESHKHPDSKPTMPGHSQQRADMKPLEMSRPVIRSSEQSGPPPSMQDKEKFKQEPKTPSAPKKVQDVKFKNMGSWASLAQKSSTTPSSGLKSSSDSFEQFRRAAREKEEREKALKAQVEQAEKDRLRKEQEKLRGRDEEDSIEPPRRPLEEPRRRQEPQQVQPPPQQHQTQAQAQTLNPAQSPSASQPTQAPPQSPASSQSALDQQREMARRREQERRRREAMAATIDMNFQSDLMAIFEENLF

Structure (SMILES): Cc1c(C(=O)Nc2ccc(N3C[C@@H](C)O[C@@H](C)C3)nc2)cccc1-c1ccc(OC(F)(F)F)cc1 [SONIDEGIB]
- Activity (Medulloblastoma cell [1]): 1.09%
- inhibition [2]: Active
- inhibition [3]: inactive
- Activity (MEF [4]): inactive
- Activity (Medulloblastoma cell [5]): Active
- Activity (Medulloblastoma cell [6]): 7.15%
- Activity (Medulloblastoma cell [7]): 58.8%
- Activity (MEF [8]): inactive
- inhibition [9]: Active
- Activity (Medulloblastoma cell [10]): 33%

Structure (SMILES): Cc1sc2c(c1C)C(c1ccc(Cl)cc1)=N[C@@H](CC(=O)OC(C)(C)C)c1nnc(C)n1-2
- inhibition (Hh-Light2 [11]): Active
- Activity (Medulloblastoma cell [12]): Active
- Activity (Medulloblastoma cell [1]): 0.64%
- Activity (Medulloblastoma cell [13]): Active
- Activity (Hh-Light2 [14]): inactive
- Activity [15]: 1.61%
- Activity (Medulloblastoma cell [16]): Active
- Activity (Hh-Light2 [17]): inactive
- Activity (Hh-Light2 [18]): Active
- Activity (MEF [19]): inactive
- Activity (Danio rerio): Active
- Activity (Med1 [20]): Active
- Activity (MEF [21]): Active
- Activity (Medulloblastoma cell [5]): Active
- Activity (Medulloblastoma cell [6]): 5.44%
- Activity (MEF [22]): Active
- Activity [23]: 10.1%
- pIC50 [24]: ~7.30
- Activity (Medulloblastoma cell [25]): Active
- Activity (Medulloblastoma cell [7]): 54.7%
- Activity [26]: 0.35%
- Activity (Medulloblastoma cell [27]): Active
- Activity (Hh-Light2 [28]): Active
- Activity (Medulloblastoma cell [10]): 39.2%
- inhibition [29]: Active
- Activity [30]: 87.9%
- pIC50 (Medulloblastoma cell [31]): ~7.30
- Activity [32]: Non-Toxic
- Activity (Medulloblastoma cell [33]): Active
- Activity (Hh-Light2 [34]): inactive
- Activity (Med1 [35]): Active
- Activity (Med1 [36]): Active
- Activity (Med1 [37]): Active
- Activity (Hh-Light2 [38]): Active
- Activity (Hh-Light2 [39]): Active
- Activity (Hh-Light2 [40]): Active
- Activity (Medulloblastoma cell [41]): Active

Structure (SMILES): Cc1nn(-c2ccccc2)c(C)c1/C=N/N1CCN(Cc2ccccc2)CC1
- inhibition [2]: Active
- inhibition [3]: inactive
- Activity (MEF [4]): inactive
- Activity (MEF [8]): inactive
- inhibition [9]: Active
